Assay outcomes from PubChem BioAssay.
ERAP1 inh – blocks human ERAP1 aminopeptidase activity. inhibition, % at 10.7 µM. recombinant ERAP1, Leu-AMC fluorescence, 60 min. actives 0.15% (n = 340,000). AID 652197. Q9NZ08;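 active means mean replicate inhibition of at least 30%, or all replicates individually reaching that 30% level; inactive means mean below 30% and not every replicate reaching it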
DENV2 CPE rescue – protects cells from dengue virus 2 cytopathic effect. DENV2-infected cells, cytopathic effect rescue, plate reader. CPE inhibition, % at 9.99 µM. actives 1.7% (n = 350,000); in the data active means CPE inhibition above about 20%, passing the limit was not always enough; inconclusive means no clear call, values can overlap the other calls; tested in BHK-21 cells
FGF22 binding – binders of recombinant human FGF22 by thermal shift; Q9HCT0; SYPRO orange fluorescence; percent of sucrose octasulfate shift, DMSO zero; activity (Tm shift, normalised), % at 9.99 µM; actives 1.5% (n = 340,000); AID 651658;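 active means mean Tm shift, scaled 0 neutral to 100 positive control, at about 1.3% or above, every replicate too, limit read from the data; inconclusive means no clear call, values can overlap the other calls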
E-sel inducer – E-selectin induction on HUVECs; P16581; HUVEC E-selectin immunofluorescence imaging; normalized: neutral wells 0, TNF-alpha wells 100; activation, % at 7.58 µM; actives 0.37% (n = 260,000); AID 686992;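 active means mean E-selectin-positive cell signal at least 10% of the positive control, reached in at least 60% of replicates, without over 20% cell loss; inconclusive means no rule given, readout overlaps actives, possibly toxicity-flagged; inactive means the rest, including those meeting only one limit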
Target sequence (P16581 whole entry, looked up): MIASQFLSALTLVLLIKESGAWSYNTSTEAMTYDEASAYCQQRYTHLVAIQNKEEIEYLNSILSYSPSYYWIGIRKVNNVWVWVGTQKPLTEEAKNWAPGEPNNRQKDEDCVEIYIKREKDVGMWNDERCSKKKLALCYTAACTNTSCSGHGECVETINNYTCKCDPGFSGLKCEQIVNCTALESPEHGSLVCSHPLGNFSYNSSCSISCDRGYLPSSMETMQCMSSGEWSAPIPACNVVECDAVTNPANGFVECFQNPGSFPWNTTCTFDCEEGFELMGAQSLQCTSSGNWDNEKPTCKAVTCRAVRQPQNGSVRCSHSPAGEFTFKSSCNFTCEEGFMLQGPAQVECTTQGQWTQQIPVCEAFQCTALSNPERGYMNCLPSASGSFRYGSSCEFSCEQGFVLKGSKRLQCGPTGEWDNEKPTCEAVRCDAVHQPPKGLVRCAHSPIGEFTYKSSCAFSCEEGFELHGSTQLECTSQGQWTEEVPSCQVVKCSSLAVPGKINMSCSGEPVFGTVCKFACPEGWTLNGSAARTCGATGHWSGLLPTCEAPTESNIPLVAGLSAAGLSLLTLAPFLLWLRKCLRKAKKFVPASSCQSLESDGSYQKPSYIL
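System: HUVEC, human umbilical vein endothelial cells; quantity: 3,000 cells/well; buffer or medium: EGM-2 medium, gelatin-coated wells; dosing: single-point compound dose; detection: immunofluorescence imaging; evaluation: % PE-positive cells; benchmarks: TNF-alpha, DMSO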
CFTR F508del cor – CFTR F508del correction in bronchial cells | activity (quench increase), % at 7.58 µM | actives 0.36% (n = 350,000) | CFBE cells, YFP halide quenching; stimulated with forskolin plus potentiator P3; % fluorescence drop versus neutral controls;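 active means mean added fluorescence quench of at least 8% versus neutral control, with both replicates also reaching 8%; inconclusive means only one of the mean or replicate conditions met; inactive means mean below 8% and not both replicates reaching 8%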;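 further: cells transiently co-express mutant CFTR-F508del with the halide-sensitive YFP; corrector assay measuring rescue of mutant channel to the surface after 24 h compound exposure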
Numbers stand for hits; n = inactive; u = inconclusive; x = no result shown; ! = not confirmed by another sample. Most compounds without a hit are left out; they make up all but 3.7% or so of the library.

SMILES	ERAP1 inh	DENV2 CPE rescue	FGF22 binding	E-sel inducer	CFTR F508del cor
C[C@@H]1CN([C@H](C)CO)C(=O)Cc2cc(NC(=O)CCCCCC(=O)Nc3ccccc3N)ccc2O[C@H]1CN(C)Cc1ccc(C(F)(F)F)cc1	n	n	n	n	n
C[C@@H]1CN([C@@H](C)CO)C(=O)Cc2cc(NC(=O)c3ccncc3)ccc2O[C@H]1CN(C)S(=O)(=O)c1ccc(F)cc1	n	n	n	n	n
O=C(O)c1cc(=O)c2c(OCC(O)COc3cccc4oc(C(=O)O)cc(=O)c34)cccc2o1	n	26	n	n	n
Cc1noc(C)c1NC(=O)Nc1cccc2c1O[C@H](CN(C)CC1CCCCC1)[C@@H](C)CN([C@H](C)CO)C2=O	x	n	n	n	n
Cc1ccc(NC(=O)c2ccc(Cl)c(S(=O)(=O)Nc3c(C)n(C)n(-c4ccccc4)c3=O)c2)cc1Cl	n	n	n	n	12.1
CC(C)(C)c1ccc(C(CC(=O)O)NC(=O)C23CC4CC(CC(C4)C2)C3)cc1 (configuration not stated)	n	n	n	n	n
Cc1ccc(NC2CCCN(C(=O)c3ccoc3C)C2)cc1C (configuration not stated)	n	28	n	n	n
CCC(=O)Nc1ccc2c(c1)OC[C@@H](C)N(C(=O)COC)C[C@H](C)[C@H](OC)CN(C)C2=O	n	n	n	n	n
COc1ccc(CN2CC3(C2)CN(C(=O)Nc2ccc(F)cc2)[C@@H](CO)c2[nH]c4cc(OC)ccc4c23)cc1	x	n	n	n	n
C[C@@H]1CN([C@@H](C)CO)C(=O)Cc2cc(NC(=O)Cc3cn(C)c4ccccc34)ccc2O[C@@H]1CN(C)Cc1ccc(C(F)(F)F)cc1	n	77.0	n	n	n
COc1ccc(NC(=O)N2[C@@H]3CNC[C@H]2C3c2ccc(-c3ccc(C)cc3)cc2)cc1 (some centres not stated)	n	33!	x	n	n
C[C@H]1CN([C@@H](C)CO)C(=O)c2cccc(NC(=O)CCCCCC(=O)Nc3ccccc3N)c2O[C@H]1CN(C)C(=O)NC1CCCCC1	n	n	n	n	n
CCC(=O)N1CC2(C1)CN(Cc1ccccc1Cl)[C@H](CO)c1[nH]c3cc(OC)ccc3c12	x	n	n	n	n
CO[C@@H]1CN(C)C(=O)c2cc(NC(C)=O)ccc2OC[C@@H](C)N(CCc2ccccc2)C[C@@H]1C	n	n	n	n	n
Cc1noc(C)c1NC(=O)Nc1ccc2c(c1)C(=O)N([C@H](C)CO)C[C@@H](C)[C@H](CN(C)C(=O)Nc1cccc3ccccc13)O2	n	u	n	n	n
COCC(=O)N1CC2(C1)CN(C(=O)NC1CCCC1)[C@H](CO)c1c2c2ccc(OC)cc2n1C	n	68	x	n	n
COC(=O)c1ccccc1NC(=O)COC(=O)[C@H](C)NC(N)=O	n	n	44	n	n
CO[C@@H]1CN(C)C(=O)c2cc(NC(=O)NC(C)C)ccc2OC[C@H](C)N(C)C[C@@H]1C	n	n	n	n	n
Cc1cc(C)c2c(=O)n(CC(=O)N3CCN(c4ccccc4)CC3)ccc2n1	n	n	n	n	n
COc1ccc(S(=O)(=O)Nc2ccc3c(c2)C(=O)N([C@@H](C)CO)C[C@@H](C)[C@H](CN(C)C(=O)C2CCCCC2)OCCCC[C@H](C)O3)cc1	n	n	n	n	n
C[C@H](CO)N1C[C@H](C)[C@H](CN(C)C(=O)Nc2ccc3c(c2)OCO3)Oc2ccc(NC(=O)Cn3cnnn3)cc2CC1=O	n	41.7	n	n	n
COC(=O)[C@@]12C[C@@H](CC(=O)NCc3ccc(OC)c(OC)c3)C(=O)N(Cc3ccco3)C1=CCC(C)(C)C2	n	21.9	n	n	n
O=C(Nc1cc(F)ccc1F)N[C@@H]1CC[C@H](CCn2cc(C3CC3)nn2)O[C@@H]1CO	n	n	n	n	n
CNC(=O)C[C@H]1CC[C@H]2[C@@H](COc3ccc(NC(=O)c4cccc(F)c4)cc3C(=O)N2C)O1	n	n	n	92	n
C[C@H](CO)N1C[C@H](C)[C@H](CN(C)CC2CCCCC2)Oc2ccc(NC(=O)Nc3ccc4c(c3)OCO4)cc2CC1=O	n	34	n	n	n
